Data reported in ChEMBL document CHEMBL1128335, “Design and synthesis of piperidine-3-carboxamides as human platelet aggregation inhibitors” (J Med Chem, 1995).

What was measured:
[1] = organism: Homo sapiens; test: Inhibitory activity against human platelet aggregation.; type: functional
In short: (§1)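 Human citrated PRP (blood:3.2% citrate 8:1; 120g, 15 min, 23 °C), count adjusted to 250 000–300 000/mm^3 with autologous PPP, gassed with 5% CO2/95% air, held at 37 °C. Test compound incubated 4 min. Aggregation triggered with each donor's minimal ADP concentration giving full biphasic response. Light transmission recorded 5.5 min. IC50 from regression of % inhibition on log molar concentration; mean ± SE, 4–6 determinations.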

[2] = Partition coefficient (logP); type: physicochemical; conditions: octanol/water
[3] = organism: Homo sapiens; test: Inhibitory activity against human platelet aggregation; Inactive; type: functional; in short: as §1
[4] = organism: Homo sapiens; test: Inhibitory activity against human platelet aggregation at 200 uM; type: functional

| Structure (SMILES) | IC50 ([1]; Homo sapiens, read-out: IC50) | logP ([2]; read-out: logP) | other results |
| --- | --- | --- | --- |
| CCN(Cc1ccccc1)C(=O)C1CCCN(Cc2ccc(CN3CCCC(C(=O)N(CC)Cc4ccccc4)C3)cc2)C1 (stereo not drawn) | 37.7 µM | 5.76 | – |
| COc1cc(CNC(=O)C2CCCN(Cc3ccc(CN4CCCC(C(=O)NCc5cc(OC)c(OC)c(OC)c5)C4)cc3)C2)cc(OC)c1OC (stereo not drawn) | 134 µM | 4.06 | – |
| CCN(CC)C(=O)C1CCCN(Cc2ccccc2-c2ccccc2CN2CCCC(C(=O)N(CC)CC)C2)C1 (stereo not drawn) | 354 µM | 5.43 | – |
| CCN(CC)C(=O)C1CCCN(Cc2ccc(-c3ccc(CN4CCCC(C(=O)N(CC)CC)C4)cc3)cc2)C1 (stereo not drawn) | 478 µM | 5.43 | – |
| CCN(CC)C(=O)C1CCCN(CC2CCC(CN3CCCC(C(=O)N(CC)CC)C3)CC2)C1 (stereo not drawn) | > 1000 µM | 4.57 | – |
| CCN(CC)C(=O)C1CCCN(CCCCCCCCCCN2CCCC(C(=O)N(CC)CC)C2)C1 (stereo not drawn) | 207 µM | 5.92 | – |
| CCN(CC)C(=O)C1CCCN(CCCCCCCCN2CCCC(C(=O)N(CC)CC)C2)C1 (stereo not drawn) | 214 µM | 4.89 | – |
| O=C(C1CCCN(Cc2ccc(CN3CCCC(C(=O)N(Cc4ccccc4)Cc4ccccc4)C3)cc2)C1)N(Cc1ccccc1)Cc1ccccc1 (stereo not drawn) | 303 µM | 8.03 | – |
| CCCCCCN(C)C(=O)C1CCCN(Cc2ccc(CN3CCCC(C(=O)N(C)CCCCCC)C3)cc2)C1 (stereo not drawn) | 48.8 µM | 6.59 | – |
| CCN(CC)C(=O)C1CCCN(CCCCCCCCCCCCN2CCCC(C(=O)N(CC)CC)C2)C1 (stereo not drawn) | 85.3 µM | 6.96 | – |
| O=C(NCc1ccccc1)C1CCCN(Cc2ccc(CN3CCCC(C(=O)NCc4ccccc4)C3)cc2)C1 (stereo not drawn) | 53.6 µM | 4.18 | – |
| CCCCCCCCCCN1CCCC(C(=O)N2CCN(C(=O)C3CCCN(CCCCCCCCCC)C3)C(C)C2)C1 (stereo not drawn) | 20.9 µM | – | logP [2]: 9.58 |
| CCCCCCCCCCN1CCCC(C(=O)N2CCC(C3CCN(C(=O)C4CCCN(CCCCCCCCCC)C4)CC3)CC2)C1 (stereo not drawn) | 25.9 µM | – | logP [2]: 11.322 |
| CCCCCCCCCCN1CCCC(C(=O)N2CCN(C(=O)C3CCCN(CCCCCCCCCC)C3)CC2)C1 (stereo not drawn) | 16 µM | – | logP [2]: 9.06 |
| CCCCCCCCCCN1CCCC(C(=O)N2CC(C)N(C(=O)C3CCCN(CCCCCCCCCC)C3)CC2C)C1 (stereo not drawn) | 23.8 µM | – | logP [2]: 10.096 |
| CCN(CC)C(=O)C1CCCN(Cc2ccccc2Cl)C1 (stereo not drawn) | 2810 µM | 3.49 | – |
| CCN(CC)C(=O)C1CCCN(Cc2ccccc2)C1 (stereo not drawn) | 7400 µM | 2.75 | – |
| CCN(CC)C(=O)C1CCCN(Cc2ccc(Cl)cc2)C1 (stereo not drawn) | 217 µM | 3.49 | – |
| CCN(CC)C(=O)C1CCCN(CN2CC2)C1 (stereo not drawn) | 3250 µM | 2.43 | – |
| CCCCCCCCCCN1CCCC(C(=O)N(CC)CC)C1 (stereo not drawn) | 242 µM | 5.76 | – |
| CCCCCCCCCCN1CCCC(NC(=O)C2CCCN(CCCCCCCCCC)C2)C1 (stereo not drawn) | – | – | IC50 [3]: Not Active; logP [2]: 9.96 |
| CCN(CC)C(=O)C1CCCN(Cc2cccc(Cl)c2)C1 (stereo not drawn) | 1650 µM | 3.49 | – |
| Br.Br.CCN(CC)C(=O)C1CC(C(=O)N(CC)CC)CN(Cc2ccc(CN3CC(C(=O)N(CC)CC)CC(C(=O)N(CC)CC)C3)cc2)C1 (stereo not drawn) | – | 3.39 | IC50 [3]: Not Active |
| Br.CCN(CC)C(=O)C1CCCN(Cc2ccc(C(C)(C)C)cc2)C1 (stereo not drawn) | – | 4.83 | IC50 [1]: Not Active; inhibition at 200 µM [4]: 2% |
| CCCCCCCCCCN1CCCC(C(=S)N(CC)CC)C1 (stereo not drawn) | 358 µM | 6.53 | – |
| CCCCCCCCCCN1CCCC(C(=O)N2CC(C)N(C(=O)C3CCCN(CCCCCCCCCC)C3)C(C)C2)C1 (stereo not drawn) | 22.9 µM | – | logP [2]: 10.096 |

Further lines, with some results ahead:

| IC50 ([1]; Homo sapiens, read-out: IC50) | logP ([2]; read-out: logP) | Structure (SMILES) | other results |
| --- | --- | --- | --- |
| 51.6 µM | 5.01 | CCN(CC)C(=S)C1CCCN(Cc2ccc(CN3CCCC(C(=S)N(CC)CC)C3)cc2)C1 (stereo not drawn) | – |
| 757 µM | 4.21 | CCOC(=O)C1CCCN(Cc2ccc(CN3CCCC(C(=O)OCC)C3)cc2)C1 (stereo not drawn) | – |
| > 500 µM | 2.45 | O=C(O)C1CCCN(Cc2ccc(CN3CCCC(C(=O)O)C3)cc2)C1 (stereo not drawn) | – |
| 18.4 µM | 5.55 | CCCCN(CC)C(=O)C1CCCN(Cc2ccc(CN3CCCC(C(=O)N(CC)CCCC)C3)cc2)C1 (stereo not drawn) | – |
| > 500 µM | 4.6 | CC1CCCN(Cc2ccc(CN3CCCC(C)C3)cc2)C1 (stereo not drawn) | – |
| 39.3 µM | 5.55 | CCCN(CCC)C(=O)C1CCCN(Cc2ccc(CN3CCCC(C(=O)N(CCC)CCC)C3)cc2)C1 (stereo not drawn) | – |
| 144 µM | 3.48 | CC(C)N(C)C(=O)C1CCCN(Cc2ccc(CN3CCCC(C(=O)N(C)C(C)C)C3)cc2)C1 (stereo not drawn) | – |
| 34.6 µM | 3.48 | CCCN(C)C(=O)C1CCCN(Cc2ccc(CN3CCCC(C(=O)N(C)CCC)C3)cc2)C1 (stereo not drawn) | – |
| 58.8 µM | 5.55 | CC(C)N(C(=O)C1CCCN(Cc2ccc(CN3CCCC(C(=O)N(C(C)C)C(C)C)C3)cc2)C1)C(C)C (stereo not drawn) | – |
| 8460 µM | 3.57 | c1cc(CN2CCCCC2)ccc1CN1CCCCC1 | – |
| 311 µM | 2.89 | O=C(C1CCCN(Cc2ccc(CN3CCCC(C(=O)N4CCSCC4)C3)cc2)C1)N1CCSCC1 (stereo not drawn) | – |
| 589 µM | 2.3 | CC(O)C1CCCN(Cc2ccc(CN3CCCC(C(C)O)C3)cc2)C1 (stereo not drawn) | – |
| 32.7 µM | 2.75 | O=C(C1CCCN(Cc2ccc(CN3CCCC(C(=O)N4CCCC4)C3)cc2)C1)N1CCCC1 (stereo not drawn) | – |
| 28.9 µM | 3.79 | O=C(C1CCCN(Cc2ccc(CN3CCCC(C(=O)N4CCCCC4)C3)cc2)C1)N1CCCCC1 (stereo not drawn) | – |
| 277 µM | 8.14 | O=C(C1CCCN(Cc2ccc(CN3CCCC(C(=O)N4CCC(Cc5ccccc5)CC4)C3)cc2)C1)N1CCC(Cc2ccccc2)CC1 (stereo not drawn) | – |
| – | 0.74 | CC(=O)NCC1CCCN(Cc2ccc(CN3CCCC(CNC(C)=O)C3)cc2)C1 (stereo not drawn) | – |
| 84.6 µM | 4.63 | CCCCCN1CCCC(C(=O)N2CCCN(C(=O)C3CCCN(CCCCC)C3)CC2)C1 (stereo not drawn) | – |
| 1650 µM | 0.74 | O=C(C1CCCN(Cc2ccc(CN3CCCC(C(=O)N4CCOCC4)C3)cc2)C1)N1CCOCC1 (stereo not drawn) | – |
